ChEMBL document CHEMBL3877272, “Synthesis and anti-mitotic activity of 6,7-dihydro-4H-isothiazolo[4,5-b]pyridin-5-ones: In vivo and cell-based studies” (Eur J Med Chem, 2017)
Calls of active or inactive are those of the source.

Tests used:
Paracentrotus lividus [1] = experiment: Antimitotic activity in early pluteus stage of sea urchin embryo assessed as growth inhibition of skeletal spicules at 1 uM; type: functional, tissue-based; conditions: Spicule
In short: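 P. lividus embryos (gametes by intracoelomic 0.5 M KCl, fertilized in filtered seawater, room temperature, paddle agitation 60 rpm); compound from 10 mM DMSO stock diluted 10-fold in 96% EtOH; growth of skeletal spicules scored by light microscopy at early pluteus stage.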

Paracentrotus lividus [2] = experiment: Antimitotic activity in sea urchin free-swimming blastulae assessed as microtubule destabilization by measuring embryo spinning exposed 8 to 10 hrs after fertilization measured after 15 mins to 20 hrs; type: functional, Blastula
In short: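 Free-swimming P. lividus blastulae just after hatching (8–10 h post-fertilization) from same culture, exposed in seawater to 2-fold decreasing concentrations (DMSO stock diluted in EtOH). Settling to well bottom with rapid spinning around animal-vegetal axis scored by light microscopy over 15 min–20 h. Effective threshold concentration; duplicate measurements.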

Paracentrotus lividus [3] = experiment: Antimitotic activity in sea urchin embryo assessed as cleavage alteration exposed 8 to 15 mins after fertilization 45 to 55 mins before first mitotic cycle completion measured at 2.5 to 5.5 hrs post dose; type: functional
In short: (§1)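 Paracentrotus lividus eggs, fertilized in filtered seawater, cultured as monolayer (up to 2000 embryos/mL) at room temperature. Exposed 8–15 min post-fertilization to 2-fold decreasing concentrations (DMSO stock diluted in EtOH; final DMSO ≤0.05%, EtOH ≤1%). Cleavage alteration scored at 8-cell, arrest at early blastula stage (2.5–5.5 h). Effective threshold concentration reported; duplicate measurements.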

Paracentrotus lividus [4] = experiment: Antimitotic activity in sea urchin embryo assessed as cleavage arrest exposed 8 to 15 mins after fertilization 45 to 55 mins before first mitotic cycle completion measured at 2.5 to 5.5 hrs post dose; type: functional; in short: as §1
[5] = Antiproliferative activity against human NCI/ADR-RES cells measured after 3 to 4 days by Celltiter-Glo luminescent cell viability assay; type: functional
[6] = Antiproliferative activity against human NCI60 cells measured after 48 hrs by SRB assay; type: functional; conditions: NCI60, 48 h
[7] = Solubility in seawater assessed as micro-crystal formation at 1 uM by light microscopy; type: physicochemical
In short: (§2)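 Compound from 10 mM DMSO stock diluted 10-fold in 96% EtOH, added to seawater with sea urchin embryos; microcrystal formation checked by light microscopy.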

[8] = Antiproliferative activity against human OVCAR8 cells measured after 3 to 4 days by Celltiter-Glo luminescent cell viability assay; type: functional; conditions: OVCAR-8
[9] = Antiproliferative activity against human NCI60 cells at 10 uM after 48 hrs by SRB assay relative to control; type: functional; conditions: NCI60, 48 h, read-out: GI
[10] = Antiproliferative activity against human TOV112D cells measured after 96 hrs by Celltiter-Glo assay; type: functional, cell-based
In short: (§3)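 Cells plated 24 h, then treated 96 h with 0.1% DMSO or concentrations […]; growth by CellTiter-Glo luminescence, normalized to DMSO control; IC50 from dose–response curves by logistic nonlinear regression; mean of three independent experiments.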

[11] = Cell cycle arrest in human MDA-MB-468 cells assessed as reduction in S phase at 1 uM measured after 24 hrs by DNA dye based flow cytometry; type: functional
In short: (§4)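 Cells exposed to 1 µM compound or 0.1% DMSO for 24 h; stained with bivariate cell cycle kit (DNA dye); Sub-G1, G1, S and G2/M fractions by flow cytometry as mean percentage with standard error; two independent experiments in duplicate.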

[12] = Cell cycle arrest in human NCI-H1975 cells assessed as reduction in G1 phase at 1 uM measured after 24 hrs by DNA dye based flow cytometry; type: functional; in short: as §4
[13] = Cell cycle arrest in human NCI-H1975 cells assessed as accumulation in sub-G1 phase at 1 uM measured after 24 hrs by DNA dye based flow cytometry; type: functional; in short: as §4
NCI-H1975 = experiment: Induction of microtubule disintegration in human NCI-H1975 cells at 1 uM measured upto 24 hrs by Hoechst staining-based laser scanning microscopic method; type: cell-based
In short: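 NCI-H1975 cells, 0.1% DMSO or 1 µM compound for 6, 16 and 24 h; paraformaldehyde-fixed, Triton-permeabilized, BSA-blocked, anti-β-tubulin (1:1000, overnight 4 °C) with Alexa Fluor 647 secondary, Hoechst nuclear counterstain; laser scanning confocal imaging.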

[14] = Antiproliferative activity against human MOR cells measured after 3 days by Celltiter-Glo assay; type: functional, cell-based; conditions: 72 h
In short: (§5)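 Cells in ATCC-recommended medium, STR-authenticated, mycoplasma-tested; 3-day exposure to varying concentrations; viability by CellTiter-Glo luminescence normalized to DMSO control; IC50 from logistic nonlinear regression; mean of three independent experiments.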

[15] = Cell cycle arrest in human NCI-H1975 cells assessed as reduction in S phase at 1 uM measured after 24 hrs by DNA dye based flow cytometry; type: functional; in short: as §4
[16] = Cell cycle arrest in human MDA-MB-468 cells assessed as reduction in G1 phase at 1 uM measured after 24 hrs by DNA dye based flow cytometry; type: functional; in short: as §4
[17] = Antiproliferative activity against human MDA-MB-435 cells measured after 48 hrs by SRB assay; type: functional, cell-based; conditions: MDA-MB-435, 48 h
[18] = Antiproliferative activity against human MDA-MB-231 cells measured after 96 hrs by Celltiter-Glo assay; type: functional, cell-based; conditions: MDA-MB-231, 96 h; in short: as §3
[19] = Antiproliferative activity against human A2780 cells measured after 3 days by Celltiter-Glo assay; type: functional, cell-based; conditions: A2780, 72 h; in short: as §5
[20] = Antiproliferative activity against human NCI-H1975 cells measured after 96 hrs by Celltiter-Glo assay; type: functional, cell-based; conditions: NCI-H1975, 96 h; in short: as §3
[21] = Antiproliferative activity against human MDA-MB-435 cells measured after 96 hrs by Celltiter-Glo assay; type: functional, cell-based; conditions: MDA-MB-435, 96 h; in short: as §3
[22] = Antiproliferative activity against human Caov3 cells measured after 96 hrs by Celltiter-Glo assay; type: functional, cell-based; conditions: Caov-3, 96 h; in short: as §3
[23] = Antiproliferative activity against human MDA-MB-DYT2 cells measured after 96 hrs by Celltiter-Glo assay; type: functional, cell-based; in short: as §3
[24] = Antiproliferative activity against human MDA-MB-468 cells measured after 48 hrs by SRB assay; type: functional, cell-based; conditions: MDA-MB-468, 48 h
[25] = Antiproliferative activity against human adriamycin-resistant MOR cells measured after 3 days by Celltiter-Glo assay; type: functional, cell-based; conditions: 72 h; in short: as §5
[26] = Cell cycle arrest in human MDA-MB-468 cells assessed as accumulation in sub-G1 phase at 1 uM measured after 24 hrs by DNA dye based flow cytometry; type: functional; in short: as §4
[27] = Cell cycle arrest in human NCI-H1975 cells assessed as accumulation in G2/M phase at 1 uM measured after 24 hrs by DNA dye based flow cytometry (reference value: 20%); type: functional; in short: as §4
[28] = Cell cycle arrest in human NCI-H1975 cells assessed mitotic index by measuring level of phospho-histone H3 positive cells at 1 uM measured after 24 hrs by DNA dye based flow cytometry (reference value: 1.9); type: functional
[29] = Antiproliferative activity against human MDA-MB-468 cells measured after 96 hrs by Celltiter-Glo assay; type: functional, cell-based; conditions: MDA-MB-468, 96 h; in short: as §3
[30] = Cell cycle arrest in human MDA-MB-468 cells assessed mitotic index by measuring level of phospho-histone H3 positive cells at 1 uM measured after 24 hrs by DNA dye based flow cytometry (reference value: 2.18); type: functional
[31] = Antiproliferative activity against human MOR/CPR cells measured after 3 days by Celltiter-Glo assay; type: functional, cell-based; conditions: 72 h; in short: as §5
[32] = Antiproliferative activity against human A2780/ADR cells measured after 3 days by Celltiter-Glo assay; type: functional, cell-based; conditions: 72 h; in short: as §5
[33] = Antiproliferative activity against human A2780cis cells measured after 3 days by Celltiter-Glo assay; type: functional, cell-based; conditions: A2780cisR, 72 h; in short: as §5
[34] = Solubility in DMSO; type: physicochemical
[35] = Solubility in seawater assessed as micro-crystal formation at 2 uM by light microscopy; type: physicochemical; in short: as §2

| SMILES | Activity (Paracentrotus lividus [1]) | EC (Paracentrotus lividus [2]) [µM] | EC (Paracentrotus lividus [3]) [µM] | EC (Paracentrotus lividus [4]) [µM] | GI50 [5] [nM] | GI50 [6] [nM] | GI50 [8] [nM] | IC50 [10] [nM] | IC50 [17] [nM] | IC50 [18] [nM] | IC50 [20] [nM] | IC50 [21] [nM] | IC50 [22] [nM] | IC50 [23] [nM] | IC50 [24] [nM] | IC50 [29] [nM] | also measured |
| --- | --- | --- | --- | --- | --- | --- | --- | --- | --- | --- | --- | --- | --- | --- | --- | --- | --- |
| COc1cc(C2CC(=O)Nc3c(-c4ccc(F)cc4)nsc32)c(OC)c2c1OCO2 (stereo not given) | Active | >4 | >4 | >4 |  |  |  |  |  |  |  |  |  |  |  |  |  |
| COc1ccc(-c2nsc3c2NC(=O)CC3c2ccc3c(c2)OCO3)cc1 (stereo not given) |  | 0.2 | 0.01 | 0.1 | 524 | 1550 | 3040 |  |  |  |  |  |  |  |  |  | solubility [7]: Insoluble |
| COc1cc(C2CC(=O)Nc3c(-c4ccc(F)cc4)nsc32)cc2c1OCO2 (stereo not given) | Active | >4 | >4 | >4 |  |  |  |  |  |  |  |  |  |  |  |  | inhibition of growth at 10 µM [9]: 10.1% |
| COc1ccc(-c2nsc3c2NC(=O)CC3c2ccsc2)cc1 (stereo not given) |  | 0.1 | 0.002 | 0.005 |  | 302 |  | 136 | 23.5 | 192 | 254 | 80.7 | 152 | 309 | 117 | 163 | Activity [11]: Active; Activity [12]: Active; Activity [13]: Active; Activity (NCI-H1975): Active; IC50 [14]: 702 nM; Activity [15]: Active; Activity [16]: Active; IC50 [19]: 229 nM; IC50 [25]: 63 nM; Activity [26]: Active; Activity [27]: 30%; Activity index [28]: 6.95; Activity index [30]: 11.3; IC50 [31]: 321 nM; IC50 [32]: 355 nM; IC50 [33]: 187 nM |
| COc1ccc(-c2nsc3c2NC(=O)CC3c2cc(OC)c3c(c2)OCO3)cc1 (stereo not given) |  | >4 | >4 | >4 |  |  |  |  |  |  |  |  |  |  |  |  | solubility [34]: Soluble |
| COc1ccc(-c2nsc3c2NC(=O)CC3c2cccc(OC)c2)cc1 (stereo not given) |  | 0.1 | 0.01 | 0.05 | 420 | 1550 | 3220 | 808 | 282 | 1390 | 1980 | 591 | 1480 | 1910 | 395 | 662 | solubility [35]: Insoluble |
